The source made the active and inactive calls. No cut-off for these calls is given here.
Legend:
[1] = Toxicity in ICR nude mouse xenografted with U87MG cells assessed as reduction in body weight at 30 to 60 mg/kg, po every other day for 24 days; format: organism-based; conditions: in vivo, 576 h, dose 30-60 mg/kg, time 24 day
Outline: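 Male ICR nude mice were implanted subcutaneously with 5 × 10^6 U87MG cells. When tumors reached about 200 mm³, mice were randomized and given 30 or 60 mg/kg by oral gavage every other day for 24 days. Body weight and tumor volume (length × width² × 0.5) were recorded every 4 days, with a vehicle-treated group as comparator.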

[2] = target: Receptor-interacting serine/threonine-protein kinase 1 (Homo sapiens) (UniProt Q13546); experiment: Inhibition of human partial length RIPK1 (M1 to K305 residues) expressed in bacterial expression system assessed as residual activity at 10 uM by kinome scan method relative to control
Outline: (§1)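 KINOMEscan competitive binding screen at 10 μM test compound against a 52-kinase panel. Output is % Ctrl = (test signal − positive control signal)/(negative control signal − positive control signal) × 100. DMSO is the negative control (100%) and the positive control is set to 0%.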

[3] = target: Phosphatidylinositol 4,5-bisphosphate 3-kinase catalytic subunit alpha isoform (Homo sapiens, UniProt P42336); experiment: Inhibition of recombinant human PI3Kalpha using PIP2 as substrate incubated for 1 hr by kinase-glo luminescent assay
[4] = target: Phosphatidylinositol 4,5-bisphosphate 3-kinase catalytic subunit gamma isoform (Homo sapiens, UniProt P48736); experiment: Inhibition of human partial length PIK3CG (S144 to A1102 residues) expressed in mammalian expression system assessed as residual activity at 10 uM by kinome scan method relative to control; outline: as §1
Chain of Phosphatidylinositol 4,5-bisphosphate 3-kinase catalytic subunit gamma isoform (P48736 whole entry, looked up, the tested form may be a part, canonical isoform): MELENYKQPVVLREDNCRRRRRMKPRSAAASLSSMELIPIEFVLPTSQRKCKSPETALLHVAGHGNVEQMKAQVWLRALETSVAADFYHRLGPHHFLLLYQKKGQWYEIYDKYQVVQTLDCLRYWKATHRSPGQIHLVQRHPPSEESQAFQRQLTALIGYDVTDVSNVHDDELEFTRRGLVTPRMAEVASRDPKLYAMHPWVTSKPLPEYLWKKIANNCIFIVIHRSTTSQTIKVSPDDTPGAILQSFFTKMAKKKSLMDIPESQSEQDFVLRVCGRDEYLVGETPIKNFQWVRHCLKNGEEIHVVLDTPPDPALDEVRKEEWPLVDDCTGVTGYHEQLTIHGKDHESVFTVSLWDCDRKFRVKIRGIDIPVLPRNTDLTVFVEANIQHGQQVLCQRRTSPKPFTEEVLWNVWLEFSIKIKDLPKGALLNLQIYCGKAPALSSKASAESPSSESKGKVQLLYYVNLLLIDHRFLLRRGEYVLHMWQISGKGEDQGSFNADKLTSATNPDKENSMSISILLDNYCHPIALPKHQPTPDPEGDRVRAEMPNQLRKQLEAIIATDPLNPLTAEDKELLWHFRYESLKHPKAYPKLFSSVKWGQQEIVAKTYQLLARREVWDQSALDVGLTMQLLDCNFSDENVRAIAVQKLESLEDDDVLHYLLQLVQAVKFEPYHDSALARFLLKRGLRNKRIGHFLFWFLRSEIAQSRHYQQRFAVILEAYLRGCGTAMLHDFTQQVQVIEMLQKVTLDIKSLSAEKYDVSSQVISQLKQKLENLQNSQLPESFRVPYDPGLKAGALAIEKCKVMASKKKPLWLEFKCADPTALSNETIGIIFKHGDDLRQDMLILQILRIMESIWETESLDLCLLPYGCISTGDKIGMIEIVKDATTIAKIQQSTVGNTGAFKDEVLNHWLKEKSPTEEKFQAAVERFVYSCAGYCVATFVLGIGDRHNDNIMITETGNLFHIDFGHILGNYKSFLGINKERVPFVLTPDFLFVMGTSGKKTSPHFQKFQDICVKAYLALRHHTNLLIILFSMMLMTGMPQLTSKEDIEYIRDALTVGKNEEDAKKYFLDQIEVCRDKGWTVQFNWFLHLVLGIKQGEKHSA

[5] = target: Cyclin-dependent kinase 19 (Homo sapiens) (UniProt Q9BWU1); experiment: Inhibition of human partial length CDK11 (M1 to N360 residues) expressed in bacterial system assessed as residual activity at 10 uM by kinome scan method relative to control
Chain of Cyclin-dependent kinase 19 (Homo sapiens) (Q9BWU1 whole entry, the tested form may be a part): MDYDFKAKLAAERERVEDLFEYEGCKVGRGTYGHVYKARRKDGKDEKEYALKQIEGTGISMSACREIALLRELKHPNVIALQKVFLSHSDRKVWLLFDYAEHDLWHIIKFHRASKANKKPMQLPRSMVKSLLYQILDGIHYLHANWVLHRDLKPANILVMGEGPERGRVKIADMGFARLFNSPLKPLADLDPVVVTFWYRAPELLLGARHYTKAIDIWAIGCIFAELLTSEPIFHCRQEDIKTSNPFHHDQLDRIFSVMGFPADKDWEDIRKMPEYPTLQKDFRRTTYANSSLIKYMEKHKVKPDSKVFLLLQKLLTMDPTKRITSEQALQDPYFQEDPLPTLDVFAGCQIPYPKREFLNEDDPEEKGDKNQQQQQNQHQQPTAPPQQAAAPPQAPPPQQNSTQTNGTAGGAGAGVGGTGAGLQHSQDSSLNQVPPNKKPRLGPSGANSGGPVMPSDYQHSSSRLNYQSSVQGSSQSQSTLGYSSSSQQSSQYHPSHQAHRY
Outline: (§2)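 KINOMEscan binding assay, test compound at 10 μM against a 52-kinase panel. % Ctrl = (compound signal − positive control signal)/(negative control signal − positive control signal) × 100, with DMSO as negative control (100%) and a positive control (0%).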

[6] = target: Tyrosine-protein kinase receptor Tie-1 (Homo sapiens) (UniProt P35590); experiment: Inhibition of human partial length TIE1 (T819 to A1138 residues) expressed in bacterial expression system assessed as residual activity at 10 uM by kinome scan method relative to control; outline: as §1
[7] = target: Receptor-interacting serine/threonine-protein kinase 4 (Homo sapiens) (UniProt P57078); experiment: Inhibition of human partial length RIPK4 (M1 to V303 residues) expressed in mammalian expression system assessed as residual activity at 10 uM by kinome scan method relative to control; outline: as §1
[8] = target: Citron Rho-interacting kinase (Homo sapiens) (UniProt O14578); experiment: Inhibition of human partial length CIT (M68 to E432 residues) expressed in bacterial expression system assessed as residual activity at 10 uM by kinome scan method relative to control; outline: as §2
[9] = target: Membrane-associated tyrosine- and threonine-specific cdc2-inhibitory kinase (Homo sapiens) (UniProt Q99640); experiment: Inhibition of human partial length PKMYT1 (A88 to G366 residues) expressed in bacterial expression system assessed as residual activity at 10 uM by kinome scan method relative to control; outline: as §1
Chain of Membrane-associated tyrosine- and threonine-specific cdc2-inhibitory kinase (Homo sapiens) (Q99640 whole entry, the tested form may be a part): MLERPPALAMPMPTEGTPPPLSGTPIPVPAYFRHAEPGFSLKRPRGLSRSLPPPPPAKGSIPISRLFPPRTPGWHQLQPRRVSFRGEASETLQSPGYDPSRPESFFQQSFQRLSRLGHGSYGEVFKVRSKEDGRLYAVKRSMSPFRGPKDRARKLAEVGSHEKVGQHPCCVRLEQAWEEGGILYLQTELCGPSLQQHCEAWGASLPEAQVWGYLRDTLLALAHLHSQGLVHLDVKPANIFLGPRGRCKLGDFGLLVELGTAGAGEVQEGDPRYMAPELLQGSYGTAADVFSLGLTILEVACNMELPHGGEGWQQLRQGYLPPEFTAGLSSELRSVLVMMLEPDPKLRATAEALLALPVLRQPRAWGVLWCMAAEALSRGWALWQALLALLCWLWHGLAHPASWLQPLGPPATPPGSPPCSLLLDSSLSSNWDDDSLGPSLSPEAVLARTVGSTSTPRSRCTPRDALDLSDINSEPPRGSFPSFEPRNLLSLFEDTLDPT

[10] = target: Receptor tyrosine-protein kinase erbB-3 (Homo sapiens) (UniProt P21860); experiment: Inhibition of human partial length ERBB3 (G684 to A987 residues) expressed in mammalian expression system assessed as residual activity at 10 uM by kinome scan method relative to control; outline: as §2
[11] = target: AP2-associated protein kinase 1 (Homo sapiens) (UniProt Q2M2I8); experiment: Inhibition of human partial length AAK1 (G25 to L333 residues) expressed in bacterial system assessed as residual activity at 10 uM by kinome scan method relative to control; outline: as §2
[12] = target: Serine/threonine-protein kinase mTOR (Homo sapiens, UniProt P42345); experiment: Inhibition of mTOR in human U87MG cells assessed as suppression of phosphorylation of S6 ribosomal at Ser235/236 residues at 25 nM after 3 hrs by Western blot analysis; format: cell-based; conditions: U87
Outline: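 U87MG cells were seeded at 1×10^6 per well and held overnight at 37 °C, 5% CO2. They were then exposed to a range of inhibitor concentrations for 3 h at 37 °C. Phospho-Akt (Ser473, Thr308), phospho-S6 (Ser235/236) and phospho-4E-BP1 (Thr37/46) were measured by Western blot with GAPDH as loading control. Bands were quantified as mean ± SD of 3 biological replicates against untreated cells.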

U87 [13] = experiment: Inhibition of PI3K in human U87MG cells assessed as suppression of phosphorylation of AKT at Ser473 residue at 25 nM after 3 hrs by Western blot analysis; format: cell-based
Outline: (§3)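 U87MG cells seeded at 1×10^6 per well, incubated overnight at 37 °C, 5% CO₂, then treated at various concentrations for 3 h at 37 °C. Western blot for phospho-Akt (Ser473, Thr308), phospho-S6 (Ser235/236) and phospho-4E-BP1 (Thr37/46), with GAPDH as internal control. Bands quantified as mean ± SD, n = 3 biological replicates, versus untreated cells.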

[14] = target: Phosphatidylinositol 4-phosphate 3-kinase C2 domain-containing subunit beta (Homo sapiens) (UniProt O00750); experiment: Inhibition of human partial length PIK3C2B (M1 to L1634 residues) expressed in bacterial expression system assessed as residual activity at 10 uM by kinome scan method relative to control; outline: as §2
Chain of Phosphatidylinositol 4-phosphate 3-kinase C2 domain-containing subunit beta (Homo sapiens) (O00750 whole entry, the tested form may be a part): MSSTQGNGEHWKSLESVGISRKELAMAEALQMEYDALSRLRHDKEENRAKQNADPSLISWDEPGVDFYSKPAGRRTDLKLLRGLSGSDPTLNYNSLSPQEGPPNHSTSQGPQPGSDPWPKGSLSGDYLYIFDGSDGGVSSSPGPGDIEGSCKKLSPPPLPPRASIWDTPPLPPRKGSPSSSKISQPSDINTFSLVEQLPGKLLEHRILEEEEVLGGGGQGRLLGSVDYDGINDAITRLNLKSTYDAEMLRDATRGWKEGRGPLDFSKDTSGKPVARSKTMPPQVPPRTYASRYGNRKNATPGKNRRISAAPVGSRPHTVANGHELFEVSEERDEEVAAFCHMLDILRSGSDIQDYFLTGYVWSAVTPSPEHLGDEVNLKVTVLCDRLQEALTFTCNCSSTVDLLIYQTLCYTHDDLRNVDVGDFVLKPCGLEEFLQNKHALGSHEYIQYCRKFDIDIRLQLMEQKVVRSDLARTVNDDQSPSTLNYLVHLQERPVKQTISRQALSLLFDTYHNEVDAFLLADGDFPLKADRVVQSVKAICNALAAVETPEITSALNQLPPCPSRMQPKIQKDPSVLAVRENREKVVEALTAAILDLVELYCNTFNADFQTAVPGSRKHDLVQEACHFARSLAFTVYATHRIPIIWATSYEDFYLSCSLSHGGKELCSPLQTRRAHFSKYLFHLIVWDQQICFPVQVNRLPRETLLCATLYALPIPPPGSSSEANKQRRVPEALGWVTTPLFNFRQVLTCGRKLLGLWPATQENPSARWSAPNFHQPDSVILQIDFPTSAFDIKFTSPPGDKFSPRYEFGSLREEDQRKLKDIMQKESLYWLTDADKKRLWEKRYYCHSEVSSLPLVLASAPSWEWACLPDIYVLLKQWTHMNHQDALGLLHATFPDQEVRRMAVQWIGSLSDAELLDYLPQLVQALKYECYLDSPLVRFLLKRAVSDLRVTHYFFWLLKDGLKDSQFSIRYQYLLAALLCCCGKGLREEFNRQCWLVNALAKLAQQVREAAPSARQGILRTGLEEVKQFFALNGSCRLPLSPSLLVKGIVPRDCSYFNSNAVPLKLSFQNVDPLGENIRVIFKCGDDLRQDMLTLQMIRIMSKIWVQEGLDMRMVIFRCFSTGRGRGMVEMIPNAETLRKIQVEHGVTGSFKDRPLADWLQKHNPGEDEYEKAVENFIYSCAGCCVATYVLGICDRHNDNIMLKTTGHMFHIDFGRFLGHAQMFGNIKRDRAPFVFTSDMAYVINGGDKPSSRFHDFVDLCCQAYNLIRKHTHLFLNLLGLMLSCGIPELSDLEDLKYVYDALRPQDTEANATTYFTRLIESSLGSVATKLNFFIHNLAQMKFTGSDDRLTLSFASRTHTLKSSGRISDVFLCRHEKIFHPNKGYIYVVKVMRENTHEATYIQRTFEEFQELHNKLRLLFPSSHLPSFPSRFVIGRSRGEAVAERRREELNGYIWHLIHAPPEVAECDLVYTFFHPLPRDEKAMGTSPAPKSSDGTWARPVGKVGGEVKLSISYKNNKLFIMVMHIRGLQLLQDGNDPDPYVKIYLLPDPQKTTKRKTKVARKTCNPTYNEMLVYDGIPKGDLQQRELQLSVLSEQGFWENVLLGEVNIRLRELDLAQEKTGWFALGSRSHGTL

[15] = target: Cyclin-dependent kinase 17 (Homo sapiens) (UniProt Q00537); experiment: Inhibition of human full length PCTK2 (M1 to F523 residues) expressed in bacterial expression system assessed as residual activity at 10 uM by kinome scan method relative to control; outline: as §2
[16] = target: Cyclin-dependent kinase-like 3 (Homo sapiens) (UniProt Q8IVW4); experiment: Inhibition of human partial length CDKL1 (M1 to D327 residues) expressed in bacterial system assessed as residual activity at 10 uM by kinome scan method relative to control; outline: as §2
Chain of Cyclin-dependent kinase-like 3 (Homo sapiens) (Q8IVW4 whole entry, looked up, the tested form may be a part): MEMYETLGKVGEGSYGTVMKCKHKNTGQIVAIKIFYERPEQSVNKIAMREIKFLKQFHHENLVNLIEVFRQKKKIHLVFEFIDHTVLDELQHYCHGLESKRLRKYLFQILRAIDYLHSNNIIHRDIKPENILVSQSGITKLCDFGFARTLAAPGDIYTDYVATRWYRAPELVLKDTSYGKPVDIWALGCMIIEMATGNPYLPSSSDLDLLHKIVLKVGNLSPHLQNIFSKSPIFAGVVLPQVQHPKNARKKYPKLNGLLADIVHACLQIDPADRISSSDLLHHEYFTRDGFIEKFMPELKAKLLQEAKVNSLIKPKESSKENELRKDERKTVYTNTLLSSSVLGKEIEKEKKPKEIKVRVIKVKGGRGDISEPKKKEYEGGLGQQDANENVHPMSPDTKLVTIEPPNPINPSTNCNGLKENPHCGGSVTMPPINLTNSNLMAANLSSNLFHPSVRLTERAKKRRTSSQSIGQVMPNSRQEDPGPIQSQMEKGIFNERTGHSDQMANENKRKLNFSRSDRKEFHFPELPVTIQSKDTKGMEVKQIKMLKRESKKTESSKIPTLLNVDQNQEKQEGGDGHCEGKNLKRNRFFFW

[17] = target: Ankyrin repeat and protein kinase domain-containing protein 1 (Homo sapiens) (UniProt Q8NFD2); experiment: Inhibition of human partial length ANKK1 (M1 to A305 residues) expressed in bacterial system assessed as residual activity at 10 uM by kinome scan method relative to control; outline: as §2
Chain of Ankyrin repeat and protein kinase domain-containing protein 1 (Homo sapiens) (Q8NFD2 whole entry, the tested form may be a part): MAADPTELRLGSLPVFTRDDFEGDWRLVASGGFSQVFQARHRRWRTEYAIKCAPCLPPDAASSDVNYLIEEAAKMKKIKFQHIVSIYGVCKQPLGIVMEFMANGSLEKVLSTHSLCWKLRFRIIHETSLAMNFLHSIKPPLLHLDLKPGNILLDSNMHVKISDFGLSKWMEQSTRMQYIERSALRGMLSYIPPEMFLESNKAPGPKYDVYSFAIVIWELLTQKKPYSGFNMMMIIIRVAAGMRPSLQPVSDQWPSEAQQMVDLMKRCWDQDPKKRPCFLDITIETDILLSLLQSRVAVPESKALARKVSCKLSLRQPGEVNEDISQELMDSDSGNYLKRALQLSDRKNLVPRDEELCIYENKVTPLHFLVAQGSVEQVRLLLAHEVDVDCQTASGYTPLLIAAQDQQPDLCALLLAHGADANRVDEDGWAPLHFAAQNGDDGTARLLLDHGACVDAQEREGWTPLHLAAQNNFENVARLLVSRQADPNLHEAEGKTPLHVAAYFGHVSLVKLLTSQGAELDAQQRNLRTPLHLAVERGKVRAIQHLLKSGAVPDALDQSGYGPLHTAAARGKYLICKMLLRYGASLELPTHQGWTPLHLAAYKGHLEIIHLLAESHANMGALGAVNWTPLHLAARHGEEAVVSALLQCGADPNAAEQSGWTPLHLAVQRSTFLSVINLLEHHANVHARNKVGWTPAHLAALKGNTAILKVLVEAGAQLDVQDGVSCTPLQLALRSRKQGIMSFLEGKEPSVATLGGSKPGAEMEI

[18] = target: Cyclin-dependent kinase 14 (Homo sapiens) (UniProt O94921); experiment: Inhibition of human full length PFTK1 (M1 to H451 residues) expressed in bacterial expression system assessed as residual activity at 10 uM by kinome scan method relative to control; outline: as §2
[19] = target: Phosphatidylinositol 4,5-bisphosphate 3-kinase catalytic subunit delta isoform (Homo sapiens) (UniProt O00329); experiment: Inhibition of human partial length PIK3CD (R108 to Q1044 residues) expressed in mammalian expression system assessed as residual activity at 10 uM by kinome scan method relative to control; outline: as §1
U87 [20] = experiment: Inhibition of PI3K in human U87MG cells assessed as suppression of phosphorylation of AKT at Thr308 residue at 25 nM after 3 hrs by Western blot analysis; format: cell-based; outline: as §3

For `COc1ncc(-c2ccc3nccc(/C(C)=C/C(=O)N4CCN(C)CC4)c3c2)cc1NS(=O)(=O)c1ccc(F)cc1F`, the Activity [1] was “Non-Toxic”, the Activity [2] was 87% and the IC50 [3] was 0.8 nM. The Activity [4] was 0%, the Activity [5] was 95% and the Activity [6] was 71%. It also gave an Activity [7] of 82%, an Activity [8] of 71% and an Activity [9] of 70%. The Activity [10] was 89%, the Activity [11] was 44% and the inhibition [12] was “Active”. For the same molecule, the inhibition (U87 [13]) was “Active”, the Activity [14] was 0% and the Activity [15] was 100%. For the same molecule, the Activity [16] was 100%, the Activity [17] was 100% and the Activity [18] was 78%. The Activity [19] was 0% and the inhibition (U87 [20]) was “Active”.

Source: ChEMBL document CHEMBL4732196, “Structural optimization towards promising β-methyl-4-acrylamido quinoline derivatives as PI3K/mTOR dual inhibitors for anti-cancer therapy: The in vitro and in vivo biological evaluation” (Eur J Med Chem, 2021)
